PostGolgi ctrl: growth of the yeast control strain, post-Golgi counter-screen. efflux-deficient yeast background strain, growth absorbance A615, 16 h. inhibition, % at 10 µM. 98,000 compounds, 5% hits. AID 738
tolC growth inh: E. coli tolC mutant growth inhibition; AID 573; 65,000 compounds, 2.2% hits; E. coli BW25113 tolC mutant growth, OD615; growth inhibition, % at 10 µM (by protocol);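 active = growth inhibition at or above a cutoff equal to the mean over every tested compound plus 3 SD, cut at about 60% in these data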;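 note: growth measured after 20 h incubation at 37 °C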
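Test system: tolC-deleted E. coli BW25113 | Medium: LB with kanamycin 50 µg/mL | Compound dosing: Single concentration, 10 µM final per compound | Schedule: 37 °C, 20 h exposure | Measured by: OD at 615 nm | Evaluation: Percent growth inhibition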
PostGolgi yeast: growth inhibition of a yeast mutant, post-Golgi transport screen; AID 739; inhibition, % at 10 µM; 98,000 compounds, 0.9% hits; post-Golgi transport phenotypic cell assay;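 note: yeast cells grown in 1536-well plates; yeast grown about 18 h at 30C before absorbance read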
E coli WT exp: blocks growth of wild type E. coli BW25113. OD600 absorbance. growth inhibition, % at 100 µM. 98,000 compounds, 0.15% hits. AID 710;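 active = growth inhibition above about 50% at one test dose, limit read from the data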;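 note: growth measured after 20 h incubation at 37 °C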
An asterisk follows results filed as active; . = not tested or not shown. A selection: hits, their analogues and other compounds. The true share with any hit is near 6.3%. Cut-off read from the data, not from the text of the source, unless noted: active = inhibition above about 30%; inactive = the rest.

SMILES	PostGolgi ctrl	tolC growth inh	PostGolgi yeast	E coli WT exp
Brc1ccc2[nH]c3c(N4CCc5ccccc5C4)ncnc3c2c1	76*	.	42*	-19
CCOc1nc(Nc2ccc(OC)c(Cl)c2)nc(OCC)n1	36*	.	14	-12
C=CCSc1n[nH]c(-c2ccc(OCCCC)cc2)n1	29	86*	1	0
COc1ccc(-c2[nH]ncc2-c2ccc(Cl)cc2)c(O)c1	49*	98*	15	18
Cc1c(Cl)cccc1NC(=O)c1ccc(-n2ccnc2)nc1	34*	.	2	-4
O=C(Nc1nc2c(s1)CCCC2)c1cccs1	11	4	-5	1
CCc1nc(SCC(=O)N2CCCc3ccccc32)c2oc3ccccc3c2n1	37*	.	11	-13
CCCCCCOC(=O)Cc1c(C)nc(-c2ccccc2)[nH]c1=O	34*	.	-8	-3
COc1ccc(-c2nc3cc(NC(=O)Cc4ccc(OC)c(OC)c4)ccc3o2)cc1	2	22	-6	-7
CCn1c(SCC(=O)OC2CCCCC2)nc2ccccc2c1=O	14	72*	-6	12
O=c1c2ccccc2nnn1CSc1nc2cc(Cl)ccc2c(=O)n1Cc1ccco1	.	-7	.	.
CCN(CC)c1cc(C)c2cc(NC(=O)c3ccc(Br)o3)ccc2n1	6	.	-11	2
COC(=O)c1ccc(C(=O)OC)c(NC(=O)c2oc(C)nc2C)c1	.	-8	.	.
Cc1cccc(NS(=O)(=O)c2ccc3c(c2)OCCO3)c1	-1	.	16	9
CCCCCCCCOC(=O)C1=C(C)Nc2nnnn2C1c1cccs1 (stereo unspecified)	79*	.	18	-3
O=C(c1cc2nc(-c3ccco3)cc(C(F)(F)F)n2n1)N1CCN(Cc2ccccc2)CC1	6	.	8	-9
Cc1occc1C(=O)n1nnc2ccccc21	32*	-6	7	-3
CCc1ccc(/C=N/NC(=O)c2cc(-c3ccccc3OC)nc3ccccc23)s1	75*	.	9	-12
COC(=O)c1ccc(NC(=O)CSc2nnc(CNc3ccc(F)cc3)n2C)cc1	11	9	5	-2
CSc1nsc(SCC(=O)Nc2cccc(C(C)=O)c2)n1	1	-14	20	0
O=C(Nc1nnc(-c2ccccc2)o1)C1CCCCC1	-1	.	6	-3
CCOc1nc(Nc2ccc(OC)cc2)nc(OCC)n1	22	.	-1	-7
C/C(=N\Nc1ccc([N+](=O)[O-])cc1)c1cccc(N)c1	5	.	31*	13
Cc1nn(C)cc1C(=O)Nc1cc(Oc2ccc(Cl)cc2)cc([N+](=O)[O-])c1	7	.	-4	-8
FC(F)(F)c1cccc(Sc2cc(C(F)(F)F)nc(-c3ccccn3)n2)c1	42*	.	-10	-4
SMILES	PostGolgi ctrl	tolC growth inh	PostGolgi yeast	E coli WT exp
Nc1ncc(-c2nnnn2-c2ccc(Cl)cc2)c(-c2ccc(Cl)cc2)n1	36*	.	-10	-9
CCC(=O)NCCn1ccc2ccccc21	2	.	12	4
O=CN1CC(=O)N(c2ccccc2)c2c([nH]c3ccccc23)C1	5	-8	8	1
COC(=O)COc1ccc(S(=O)(=O)NCc2ccco2)cc1Cl	-4	-1	-3	2
CC(O)C1CCC2C3CC[C@H]4CC(O)CCC4(C)C3CC3(OCCO3)C12C (stereo partly specified)	33*	.	11	8
CSc1nnc(-c2sc(-c3ccccc3)nc2C)n1C	-2	.	-2	1
CC1(C)CC(=O)C2=C(C1)Oc1ncn(CCO)c(=N)c1C2c1ccccc1 (stereo unspecified)	31*	-17	1	-14
CC(C)Oc1ccc(CNC2CCOC(C)(C)C2)cc1 (stereo unspecified)	42*	-35	1	-8
CCOC(=O)c1sc(N/N=C/c2cccc(C)c2)nc1C	38*	.	2	-13
O=C(CSCc1ccc(Br)cc1)Nc1ccc(S(=O)(=O)N2CCOCC2)cc1	19	.	1	-8
Cc1ccccc1OCC(=O)N(Cc1nc(-c2ccccc2)no1)C(C)C	22	36	-5	-11
CCNC(=S)N1CCC(c2nc3ccccc3s2)CC1	44*	.	7	-1
O=S(NCc1ccco1)C12CC3CC(CC(C3)C1)C2 (stereo unspecified)	12	-10	-3	-12

High-throughput results from PubChem BioAssay.
